Active and inactive are the calls of the source. No cut-off for these calls is given here.
Assays:
Embryonic stem cell [1] = experiment: Induction of cardiac differentiation in mouse ESC transfected with Myh6-GFP treated for 48 hrs and measured after 3 to 6 days by imaging analysis; assay type: functional, cell-based; settings: time 3-6 day
Outline: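 mESC-Myh6-GFP seeded on 0.1% gelatine at 500 cells/well in LIF-free medium to differentiate spontaneously (day 0). Inhibitors given dose-dependently for 48 h over the stated day windows. Medium later changed to complete LIF-free medium. On day 11, cells PFA-fixed and DAPI-stained. GFP+ cardiomyocytes quantified by high-content imaging, normalized to DMSO; mean ± SEM.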

[2] = Inhibition of DMH-1 induced cardiogenesis in mouse ESC transfected with Myh6-GFP; assay type: functional, cell-based; settings: embryonic stem cell
Outline: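 mESC-Myh6-GFP, 500 cells/well on gelatine, LIF-free medium from day 0. On day 3, compounds added (triplicates for IC50) with DMH-1 at 0.5 μM final, 0.2% DMSO, 6% FBS; 24 h. Medium then changed, refreshed days 7 and 9. Day 11: PFA fixation, DAPI stain, automated imaging of GFP intensity and cell count, normalized to DMH-1. Cell count below 70% of DMH-1 flagged as cytotoxic.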

C2C12 [3] = experiment: Potentiation of BMP receptor in BMP-4 stimulated mouse C2C12 cells assessed as decrease in cytoplasmic Smad2 level preincubated for 24 hrs followed by BMP-4 stimulation and measured after 30 mins in presence of […]/BMP by Western blot analysis; assay type: cell-based; settings: filed as activator, time 24.5 hrs
Outline: (§1)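 C2C12 cells exposed to compound with TGFβ-2 (10 ng/mL) for 24 h; for nuclear readout, a further 30 min BMP-4 at 2 ng/mL. Cytoplasmic and nuclear fractions isolated in HEPES buffers, pH 7.5, with phosphatase and protease inhibitors. Smads detected by Western blot, luminescence normalized to total protein per lane (trichloroethanol stain), then to DMSO.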

C2C12 [4] = experiment: Potentiation of BMP receptor in mouse C2C12 cells assessed as increase in Id2 gene expression level incubated for 24 hrs by qRT-PCR analysis; settings: filed as activator
C2C12 [5] = experiment: […] of osteoblastogenesis in mouse C2C12 cells assessed as upregulation of Opn gene expression in presence of BMP4 at 1 uM measured after 72 hrs; assay type: functional, cell-based
Outline: (§2)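 C2C12 cells plated at 1 × 10⁵ cells/well and treated with compound (1 μM) plus BMP-4 (7.5 ng/mL) or DMSO for 72 h. RNA isolated and transcripts quantified by qRT-PCR using the ΔΔCp method. Mean of triplicates ± SD, normalized to DMSO.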

C2C12 [6] = experiment: Potentiation of BMP receptor in mouse C2C12 cells assessed as decrease in cytoplasmic Smad2 level incubated for 24 hrs in presence of […]/BMP by Western blot analysis; assay type: cell-based; settings: filed as activator; outline: as §1
C2C12 [7] = experiment: Induction of BMP-dependent osteogenesis in mouse C2C12 cells incubated for 72 hrs; assay type: functional, cell-based
Outline: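 C2C12 myoblasts, 2000 cells/well in DMEM with 6% heat-inactivated FBS, grown 16 h; compounds added in triplicate, then BMP-4 at 7.5 ng/mL; 72 h. ALP activity read by luminescence after lysis with CDP-Star substrate, 1 h at room temperature in the dark. Activity with 7.5 ng/mL BMP-4 in DMSO set to 100%. EC50 by curve fitting.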

C2C12 [8] = experiment: […] of osteoblastogenesis in mouse C2C12 cells assessed as upregulation of Col1a1 gene expression in presence of BMP4 at 1 uM measured after 72 hrs; assay type: functional, cell-based; outline: as §2
C2C12 [9] = experiment: […] of osteoblastogenesis in mouse C2C12 cells assessed as upregulation of Osx gene expression in presence of BMP4 at 1 uM measured after 72 hrs; assay type: functional, cell-based; outline: as §2
C2C12 [10] = experiment: Potentiation of BMP receptor in mouse C2C12 cells assessed as increase in Id1 gene expression level incubated for 24 hrs by qRT-PCR analysis; settings: filed as activator
C2C12 [11] = experiment: […] of osteoblastogenesis in mouse C2C12 cells assessed as upregulation of Alp gene expression in presence of BMP4 at 1 uM measured after 72 hrs; assay type: functional, cell-based; outline: as §2
C2C12 [12] = experiment: […] of osteoblastogenesis in mouse C2C12 cells assessed as upregulation of Runx2 gene expression in presence of BMP4 at 1 uM measured after 72 hrs; assay type: functional, cell-based; outline: as §2
SAOS-2 = experiment: Induction of osteoblastic mineralization in human SAOS-2 cells at 25 nM followed by BMP-4 addition measured after 11 days of osteogenic differentiation; assay type: functional, cell-based; settings: time 11.0 day
Outline: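 SaOS-2 cells, 8×10³ cells/well, in osteogenic medium (10 mM β-glycerophosphate, 0.2 mM ascorbic acid, 10 nM dexamethasone) with 2 ng/mL BMP-4 or BMP-2 for 11 days. Medium and compound changed every 3 days; ascorbate refreshed daily; DMSO 0.01% vehicle. Mineralization by von Kossa staining; stained area quantified from at least four images per condition at 100× magnification.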

C2C12 [13] = experiment: […] of osteoblastogenesis in mouse C2C12 cells assessed as upregulation of Ocn gene expression in presence of BMP4 at 1 uM measured after 72 hrs; assay type: functional, cell-based; outline: as §2
Embryonic stem cell [14] = experiment: Induction of cardiac differentiation in mouse ESC transfected with Myh6-GFP treated for 48 hrs and measured after 4 to 6 days by imaging analysis; assay type: functional, cell-based; settings: time 4-6 day
[15] = Induction of alkaline phosphatase activation in mouse C2C12 cells assessed as fold increase incubated in presence of 50 ng/ml BMP4 at 1 uM relative to BMP4 alone; assay type: functional
[16] = biological target: Glycogen synthase kinase-3 beta (Homo sapiens, UniProt P49841); experiment: Inhibition of GSK3beta (unknown origin)
Glycogen synthase kinase-3 beta, sequence (P49841 whole entry): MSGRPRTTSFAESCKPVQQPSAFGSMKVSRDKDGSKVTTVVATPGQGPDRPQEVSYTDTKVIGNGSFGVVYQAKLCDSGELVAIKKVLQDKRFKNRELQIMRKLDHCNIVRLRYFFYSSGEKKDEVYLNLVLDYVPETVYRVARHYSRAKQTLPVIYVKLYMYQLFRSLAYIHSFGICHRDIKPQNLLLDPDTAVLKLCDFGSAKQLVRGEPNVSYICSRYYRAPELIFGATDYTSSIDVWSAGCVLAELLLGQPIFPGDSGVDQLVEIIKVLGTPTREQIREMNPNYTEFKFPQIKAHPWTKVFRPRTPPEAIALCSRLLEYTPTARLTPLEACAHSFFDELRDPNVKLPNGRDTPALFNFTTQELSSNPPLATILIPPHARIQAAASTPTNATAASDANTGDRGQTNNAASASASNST

Q: Which Activity (Embryonic stem cell [1]) does the source give for `c1cc(-c2cnn3cc(-c4ccc(OCCN5CCCCC5)cc4)cnc23)ccn1` here?
A: Its Activity is “Active”.

Q: For `O=c1c(-c2ccc(C(F)(F)F)cc2)c(-n2cncn2)oc2ccccc12`, which IC50 [2] is on record?
A: Its IC50 is 200 nM.

Q: And the Activity (C2C12 [3])?
A: Its Activity is “Active”.

Q: What about the Activity (C2C12 [4]) of the same compound?
A: Its Activity is “Active”.

Q: What about the Activity (C2C12 [5]) of the same compound?
A: The Activity was “Active”.

Q: And the Activity (C2C12 [6])?
A: The Activity was “Active”.

Q: And the Activity (C2C12 [7])?
A: The Activity was “Active”.

Q: What about the Activity (C2C12 [8]) of the same compound?
A: The Activity was “Active”.

Q: And the Activity (C2C12 [9])?
A: The Activity was “Active”.

Q: What about the Activity (C2C12 [10]) of the same compound?
A: Its Activity is “Active”.

Q: And the Activity (C2C12 [11])?
A: Its Activity is “Active”.

Q: What about the Activity (C2C12 [12]) of the same compound?
A: Its Activity is “Active”.

Q: What about the Activity (SAOS-2) of the same compound?
A: The Activity was “Active”.

Q: What about the Activity (C2C12 [13]) of the same compound?
A: The Activity was “Active”.

Q: With `NC(=O)c1ccc(-c2nc(-c3ccccn3)c(-c3ccc4c(c3)OCO4)[nH]2)cc1` as the compound, how does the Activity (Embryonic stem cell [14]) read?
A: The Activity was “Active”.

Q: Which IC50 [2] does the source give for `Cc1cc(Nc2cc(Cl)nc(Oc3ccc([N+](=O)[O-])cc3)n2)n[nH]1` here?
A: Its IC50 is 200 nM.

Q: What about the “fold change (FC)” value [15] of the same compound?
A: Its value is 2.

Q: And the Activity (C2C12 [7])?
A: Its Activity is “Active”.

Q: What about the IC50 [16] of the same compound?
A: The IC50 was 2 nM.

From ChEMBL document CHEMBL5154719, “Probing Embryonic Development Enables the Discovery of Unique Small-Molecule Bone Morphogenetic Protein Potentiators” (J Med Chem, 2022)
